What all share (format): functional
Experiment [1] relates to Mus musculus. Description: Effect on acute pulmonary thromboembolism in mice at 100 mg/kg. Put shortly:
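Male Swiss mice (29.4 ± 2.6 g) received a single ip dose 1 h before a rapid tail-vein injection of collagen (25 μg/mouse) plus epinephrine (27 μg/mouse) in 0.154 M NaCl. Asarones were given in miglyol 812, and ketorolac in DMSO/Sörensen phosphate buffer pH 7.0, at 0.1 mL/10 g. Death or paralysis was scored within 10 min and reported as % protected versus vehicle controls; χ² test.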

Experiment [2] has as its system Mus musculus. Description: Effect on acute pulmonary thromboembolism in mice at 100 mg/kg expressed as no. of killed or paralyzed to no. of tested observed after 10 min. The method, boiled down: (§1)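 Male Swiss mice (29.4 ± 2.6 g) were given a single ip dose 1 h before a rapid tail-vein injection of collagen (25 μg/mouse) plus epinephrine (27 μg/mouse) in 0.154 M NaCl. Vehicles were miglyol 812 for asarones, or DMSO with Sörensen phosphate buffer pH 7.0 for ketorolac, at 0.1 mL/10 g. Death or paralysis was scored within 10 min; controls received vehicle only; χ² test.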

Experiment [3] is filed under the species Homo sapiens. Description: In vitro inhibition of human platelet aggregation induced by 10 uM ADP after incubation at 150 uM. The method, boiled down: (§2)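 Born turbidimetric assay in citrated platelet-rich plasma from healthy male volunteers, with platelet-poor plasma set as 100% transmission. Agents in 95% ethanol were preincubated with PRP for 2 min at 37 °C, stirred at 1000 rpm.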

The species entered for experiment [4] is Homo sapiens. Description: In vitro inhibition of human platelet aggregation induced by 10 uM ADP after incubation at 200 uM. The method, boiled down:
as §2

For experiment [5], the species on record is Homo sapiens. Kind of experiment: In vitro inhibition of human platelet aggregation induced by 10 uM ADP after incubation at 250 uM. Put shortly: as §2
The species named for experiment [6] is Homo sapiens. Description: In vitro inhibition of human platelet aggregation induced by 10 uM ADP after incubation at 300 uM. Put shortly:
as §2

The species named for experiment [7] is Homo sapiens. Description: In vitro inhibition of human platelet aggregation induced by 10 uM ADP after incubation at 100 uM. Put shortly: as §2
Experiment [8] deals with Rattus norvegicus. Kind of experiment: LDL (low density lipoproteins) cholesterol level in Wistar male rats at a dose of 80 mg/kg. The method, boiled down:
(§3)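 Compounds in oil (5 mL/kg) were given by gastric intubation once daily, at 80 mg/kg or 150 mg/kg for clofibrate. Rats were then fasted 16 h […], and serum lipids were measured spectrophotometrically with kits; Student's t-test.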

In experiment [9] the test system is Rattus norvegicus. Description: HDL (high density lipoproteins) cholesterol level in Wistar male rats at a dose of 80 mg/kg. Put shortly:
(§4)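 Agents in oil (5 mL/kg) were given once daily by gastric intubation. Doses were 80 mg/kg for test agents and 150 mg/kg for the positive control; chow-fed and vehicle-oil groups served as controls. After a 16 h fast and ether anesthesia, ocular-puncture blood was drawn. Serum lipids were measured by kit spectrophotometry; Student's t-test, n = 9–10.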

Experiment [10] has as its system Rattus norvegicus. Description: Total cholesterol level in Wistar male rats administered at a dose of 80 mg/kg. Put shortly:
as §4

Experiment [11] deals with Rattus norvegicus. Kind of experiment: Triglyceride level in Wistar male rats administered at a dose of 80 mg/kg. The method, boiled down: as §4
Experiment [12] deals with Rattus norvegicus. Kind of experiment: Triglyceride level in Wistar male rats at a dose of 80 mg/kg. The method, boiled down: as §3
In experiment [13] the test system is Rattus norvegicus. Kind of experiment: Total cholesterol level in Wistar male rats at a dose of 80 mg/kg. Put shortly: as §3
Experiment [14] deals with Mus musculus. Description: Effect on acute pulmonary thromboembolism in mice at 25 mg/kg.
In experiment [15] the test system is Mus musculus. Kind of experiment: Effect on acute pulmonary thromboembolism in mice at 25 mg/kg expressed as no. of killed or paralyzed to no. of tested observed after 10 min.
Experiment [16] is filed under the species Rattus norvegicus. Kind of experiment: HDL (high density lipoproteins) cholesterol level in Wistar male rats. The method, boiled down:
as §4

Experiment [17] is filed under the species Rattus norvegicus. Kind of experiment: Triglyceride level in Wistar male rats. The method, boiled down: as §4
The species entered for experiment [18] is Rattus norvegicus. Kind of experiment: Cholesterol level in Wistar male rats. Put shortly: as §4
The species named for experiment [19] is Rattus norvegicus. Description: LDL (low density lipoproteins) cholesterol level in Wistar male rats. Put shortly: as §3
Experiment [20] deals with Rattus norvegicus. Kind of experiment: HDL (high density lipoproteins) cholesterol level in Wistar male rats at 150 mg/kg. Put shortly:
as §4

The subject of experiment [21] is Rattus norvegicus. Kind of experiment: Total cholesterol level in Wistar male rats at a dose of 150 mg/kg. The method, boiled down:
as §4

Experiment [22] has as its system Rattus norvegicus. Description: LDL (low density lipoproteins) cholesterol level in Wistar male rats at 150 mg/kg. The method, boiled down: as §3
In experiment [23] the test system is Rattus norvegicus. Kind of experiment: Triglyceride level in Wistar male rats at a dose of 150 mg/kg. The method, boiled down:
as §4

For experiment [24], the system named is Mus musculus. Description: Effect on acute pulmonary thromboembolism in mice at 50 mg/kg. Put shortly:
as §1

Experiment [25] relates to Mus musculus. Description: Effect on acute pulmonary thromboembolism in mice at 50 mg/kg expressed as no. of killed or paralyzed to no. of tested observed after 10 min. The method, boiled down:
as §1

For `C/C=C/c1ccc(OC)c(OC)c1OC`, the Protected in the experiment on Mus musculus [1] was 0%. Further, the “No. of killed or paralyzed” value in the experiment with Mus musculus [2] is 14.
Take `C/C=C/c1c(OC)cc(OC)cc1OC`: the Inhibition is recorded as 19% in the experiment filed under Homo sapiens [3]; 31% in the experiment filed under Homo sapiens [4]; 7.5% in the experiment filed under Homo sapiens [5]; 17.5% in the experiment filed under Homo sapiens [6]; 15.9% in the experiment listed under Homo sapiens [7]. This compound also returned a Protected with Mus musculus [1] of 25%. Moreover, the “No. of killed or paralyzed” value in the experiment on Mus musculus [2] came out at 30.
Turning to `C/C=C/c1cc(OC)cc(OC)c1OC`, the Inhibition in the experiment listed under Homo sapiens [3] amounted to 25.4%; in the experiment filed under Homo sapiens [4], 35.4%; in the experiment listed under Homo sapiens [5], 38.3%; in the experiment filed under Homo sapiens [6] it was 38.3%; in the experiment filed under Homo sapiens [7], 13%. Also, the Protected in the experiment on Mus musculus [1] worked out at 52%. The “No. of killed or paralyzed” value in the experiment on Mus musculus [2] is on record as 12.
Consider `C/C=C/c1cc(OC)c(OC)c(OC)c1`, for which the Protected in the experiment with Mus musculus [1] was 19%. In addition, the “No. of killed or paralyzed” value in the experiment on Mus musculus [2] amounted to 17.
For `C/C=C/c1ccc(OC)c(OC)c1OC.CC(C)CCC[C@@H](C)[C@H]1CC[C@H]2[C@@H]3CC=C4C[C@@H](O)CC[C@]4(C)[C@H]3CC[C@]12C`, the LDL cholesterol with Rattus norvegicus [8] stood at 30.1 mg/dL. For the same compound, in the experiment with Rattus norvegicus [9], the HDL cholesterol turned out to be 42.8 mg/dL. This compound also came in with a Total cholesterol in the experiment with Rattus norvegicus [10] of 96.6 mg/dL. For the same compound, the Triglyceride level with Rattus norvegicus [11] worked out at 125 mg/dL.
The matching figures for `C/C=C/c1cc(OC)cc(OC)c1OC.CC(C)CCC[C@@H](C)[C@H]1CC[C@H]2[C@@H]3CC=C4C[C@@H](O)CC[C@]4(C)[C@H]3CC[C@]12C`: 35.8 mg/dL, 39.2 mg/dL, 97.9 mg/dL and 140 mg/dL.
The corresponding values for `C/C=C/c1cc(OC)c(OC)c(OC)c1.CC(C)CCC[C@@H](C)[C@H]1CC[C@H]2[C@@H]3CC=C4C[C@@H](O)CC[C@]4(C)[C@H]3CC[C@]12C` are 19.8 mg/dL, 45.3 mg/dL, 93.4 mg/dL and 136 mg/dL.
The compound `C/C=C/c1c(OC)cc(OC)cc1OC.CC(C)CCC[C@@H](C)[C@H]1CC[C@H]2[C@@H]3CC=C4C[C@@H](O)CC[C@]4(C)[C@H]3CC[C@]12C` displayed an LDL cholesterol with Rattus norvegicus [8] of 36.9 mg/dL. In addition, the HDL cholesterol with Rattus norvegicus [9] was determined as 37.9 mg/dL. Also, the Total cholesterol with Rattus norvegicus [10] came to 98.1 mg/dL. This compound also had a Triglyceride level with Rattus norvegicus [11] of 116 mg/dL.
The matching figures for `C/C=C/c1c(OC)ccc(OC)c1OC.CC(C)CCC[C@@H](C)[C@H]1CC[C@H]2[C@@H]3CC=C4C[C@@H](O)CC[C@]4(C)[C@H]3CC[C@]12C`: 48.2 mg/dL, 30.2 mg/dL, 115 mg/dL and 162 mg/dL.
Compound `C/C=C/c1cc(OC)c(OC)cc1OC.CC(C)CCC[C@@H](C)[C@H]1CC[C@H]2[C@@H]3CC=C4C[C@@H](O)CC[C@]4(C)[C@H]3CC[C@]12C` [ALPHAASARONE AND CHOLESTEROL] registered an LDL cholesterol with Rattus norvegicus [8] of 24.4 mg/dL. For the same compound, the HDL cholesterol in the experiment with Rattus norvegicus [9] was found to be 45.5 mg/dL. In addition, the Triglyceride level with Rattus norvegicus [12] is on record as 219.3. For the same compound, in the experiment on Rattus norvegicus [13], the Total cholesterol was 113.6 mg/kg.
In the experiment on Mus musculus [14], `CC(=O)Oc1ccccc1C(=O)O` [ASPIRIN] gave a Protected of 45%. Besides, the Inhibition in the experiment filed under Homo sapiens [3] is on record as 37.1%; in the experiment filed under Homo sapiens [4], 48.5%; in the experiment filed under Homo sapiens [5], 56.4%; in the experiment listed under Homo sapiens [7] it was 31.2%. Besides, the “No. of killed or paralyzed” value with Mus musculus [15] came out at 28.
In the experiment listed under Rattus norvegicus [16], `CC(C)CCC[C@@H](C)[C@H]1CC[C@H]2[C@@H]3CC=C4C[C@@H](O)CC[C@]4(C)[C@H]3CC[C@]12C` [CHOLESTEROL] yielded an HDL cholesterol of 29 mg/dL. The Triglyceride level in the experiment filed under Rattus norvegicus [17] stood at 125 mg/dL. The compound further came in with a Total cholesterol in the experiment listed under Rattus norvegicus [18] of 111 mg/dL. In the experiment listed under Rattus norvegicus [19], this compound came in with an LDL cholesterol of 43.2 mg/dL.
For `CC(C)CCC[C@@H](C)[C@H]1CC[C@H]2[C@@H]3CC=C4C[C@@H](O)CC[C@]4(C)[C@H]3CC[C@]12C.CCOC(=O)C(C)(C)Oc1ccc(Cl)cc1` [CLOFIBRATE + CHOLESTEROL], the HDL cholesterol in the experiment with Rattus norvegicus [20] amounted to 22.1 mg/dL. The Total cholesterol in the experiment on Rattus norvegicus [21] is 85.8 mg/dL. Besides, in the experiment with Rattus norvegicus [22], the LDL cholesterol was 46.1 mg/dL. Moreover, the Triglyceride level with Rattus norvegicus [23] came to 91.6 mg/dL.
`O=C(c1ccccc1)c1ccc2n1CCC2C(=O)O` (configuration not stated) [KETOROLAC] gave a Protected in the experiment on Mus musculus [1] of 33%. The “No. of killed or paralyzed” value with Mus musculus [2] worked out at 16.
For the compound `C/C=C/c1cc(OC)c(OC)cc1OC` [TRANS-ASARONE], the Inhibition was 14.7% in the experiment filed under Homo sapiens [3]; 40.3% in the experiment filed under Homo sapiens [4]; 30.3% in the experiment filed under Homo sapiens [5]; 47% in the experiment filed under Homo sapiens [6]; 4% in the experiment listed under Homo sapiens [7]. For the same compound, the Protected in the experiment on Mus musculus [1] is on record as 44%; in the experiment with Mus musculus [24] it was 0%. Also, the figures for the “No. of killed or paralyzed” value in the experiment on Mus musculus [2] and with Mus musculus [25] were 10 and 13, respectively.

The Inhibition is the drop in the measured response relative to a control, in per cent. A low value points to a weak effect.

Source of the values: ChEMBL document CHEMBL1133676, “Synthesis and hypolipidemic and antiplatelet activities of alpha-asarone isomers in humans (in vitro), mice (in vivo), and rats (in vivo)” (2000).
